These results are taken from ChEMBL document CHEMBL1125349 (J Med Chem, 1992).

Assay [1] has as its target T1, Substance-K receptor (Rattus norvegicus, UniProt P16610).
T1 sequence (P16610 whole entry): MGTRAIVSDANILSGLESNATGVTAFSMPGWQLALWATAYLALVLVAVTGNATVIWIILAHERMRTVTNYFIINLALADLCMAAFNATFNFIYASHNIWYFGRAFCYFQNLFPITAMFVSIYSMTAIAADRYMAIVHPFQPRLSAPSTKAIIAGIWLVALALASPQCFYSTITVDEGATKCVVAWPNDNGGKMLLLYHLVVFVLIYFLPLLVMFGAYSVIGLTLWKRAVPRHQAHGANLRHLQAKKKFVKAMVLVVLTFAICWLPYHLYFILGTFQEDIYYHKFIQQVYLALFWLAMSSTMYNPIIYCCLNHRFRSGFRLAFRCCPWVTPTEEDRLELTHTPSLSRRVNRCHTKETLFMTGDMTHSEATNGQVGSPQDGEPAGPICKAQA
In words: In vitro agonistic activity against tachykinin receptor 2 of rat colon muscularis mucosae. It is filed as functional. The method, boiled down:
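Colon muscularis mucosae from male AH/A rats (250-350 g), 3-mL baths, 0.5 g resting tension, 35 °C, with atropine, mepyramine, methysergide and indomethacin (1 µM each). Isotonic contraction was recorded.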

Assay [2] has as its target T2, Neuromedin-K receptor (Rattus norvegicus, UniProt P16177).
T2 sequence (P16177 whole entry): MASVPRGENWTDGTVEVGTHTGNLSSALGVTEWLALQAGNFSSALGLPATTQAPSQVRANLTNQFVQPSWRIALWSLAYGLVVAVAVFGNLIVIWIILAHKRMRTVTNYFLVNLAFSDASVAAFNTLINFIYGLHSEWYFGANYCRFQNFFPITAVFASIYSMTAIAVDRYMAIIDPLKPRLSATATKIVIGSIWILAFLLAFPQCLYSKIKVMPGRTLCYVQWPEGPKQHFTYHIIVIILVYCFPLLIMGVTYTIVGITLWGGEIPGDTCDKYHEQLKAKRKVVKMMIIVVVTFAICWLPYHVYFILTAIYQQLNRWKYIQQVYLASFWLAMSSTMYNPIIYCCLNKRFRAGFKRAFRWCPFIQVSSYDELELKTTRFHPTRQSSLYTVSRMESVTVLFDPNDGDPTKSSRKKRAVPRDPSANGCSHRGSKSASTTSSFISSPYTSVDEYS
In words: In vitro agonistic activity against tachykinin receptor 3 of everted rat protal vein. Type of assay: functional. The method, boiled down: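 Everted isolated portal vein segments from male AH/A rats, 3-mL baths at 37 °C, 0.5 g resting tension, modified Krebs-Henseleit medium, isotonic contractions. […] Equipotent molar ratios were calculated and related to the reference agonist's mean EC50.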

Assay [3] has as its target Substance-P receptor (Cavia porcellus, UniProt P30547). Kind of assay: In vitro agonistic activity against tachykinin receptor 1 of guinea pig ileum longitudinal smooth muscle. It is filed as functional, tissue-based.

Non-standard residues stand in square brackets, D forms with d. Residues, ends and D or L forms follow the SMILES beside them. Ava = NCCCCC(=O)O Where only a bound is given, the exact number is not on record here.

Sequence of Substance-P receptor (P30547 whole entry): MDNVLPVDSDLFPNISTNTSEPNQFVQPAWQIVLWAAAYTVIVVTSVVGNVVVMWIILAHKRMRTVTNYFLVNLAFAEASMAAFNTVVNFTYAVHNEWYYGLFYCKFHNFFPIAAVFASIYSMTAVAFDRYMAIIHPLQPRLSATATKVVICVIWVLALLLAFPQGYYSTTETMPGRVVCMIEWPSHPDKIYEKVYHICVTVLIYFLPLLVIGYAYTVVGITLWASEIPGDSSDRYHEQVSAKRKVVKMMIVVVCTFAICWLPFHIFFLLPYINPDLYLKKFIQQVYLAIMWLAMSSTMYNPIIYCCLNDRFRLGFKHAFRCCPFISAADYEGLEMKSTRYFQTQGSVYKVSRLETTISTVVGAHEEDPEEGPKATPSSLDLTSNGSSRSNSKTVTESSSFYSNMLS

As to `CSCC[C@H](NC(=O)[C@H](CC(C)C)N1CC[C@@H](NC(=O)[C@@H](NC(=O)[C@H](Cc2ccccc2)NC(=O)[C@H](CO)NC(=O)[C@H](CC(=O)O)NC(=O)[C@@H](N)CCCCN)C(C)C)C1=O)C(N)=O`, the concentration giving a half-maximal response (EC50) in assay [1] turned out to be 3.7 nM; in assay [2] it was 1180 nM; in assay [3], 4240 nM.
As for `CSCC[C@H](NC(=O)[C@H](CC(C)C)N1CC2CCN(C(=O)[C@@H](NC(=O)[C@H](Cc3ccccc3)NC(=O)[C@H](CO)NC(=O)[C@H](CC(=O)O)NC(=O)[C@@H](N)CCCCN)C(C)C)C2C1=O)C(N)=O` (stereo not given in full), the EC50 in assay [1] was determined as 59 nM; in assay [2], 2720 nM; in assay [3] it was 1130 nM.
For `CSCC[C@H](NC(=O)[C@H](CC(C)C)N1CC[C@]2(CCCN2C(=O)[C@H](Cc2ccccc2)NC(=O)[C@H](Cc2ccccc2)NC(=O)CCCCN)C1=O)C(N)=O`, the EC50 in assay [1] worked out at 1390 nM; in assay [3], 307 nM.
As for `CSCC[C@H](NC(=O)[C@H](CC(C)C)N1C[C@H]2CCN(C(=O)[C@H](Cc3ccccc3)NC(=O)[C@H](Cc3ccccc3)NC(=O)CCCCN)[C@H]2C1=O)C(N)=O`, the concentration giving a half-maximal response (EC50) was 15 nM in assay [1], > 18000 nM in assay [2] and 545 nM in assay [3].
On to `CSCC[C@H](NC(=O)[C@H](CC(C)C)N1CCC(NC(=O)[C@@H](NC(=O)[C@H](Cc2ccccc2)NC(=O)[C@H](CO)NC(=O)[C@H](CC(=O)O)NC(=O)[C@H](CCCCN)NC(C)=O)C(C)C)C1=O)C(N)=O` (stereo not given in full), for which the results for the EC50 in assay [1] and in assay [3] were 1.3 nM and 44 nM, respectively.
On to `CSCC[C@H](NC(=O)[C@H](CC(C)C)N1CCC(NC(=O)[C@H](Cc2ccccc2)NC(=O)[C@H](Cc2ccccc2)NC(=O)CCCCN)C1=O)C(N)=O` (stereo not given in full), for which the EC50 amounted to 62 nM in assay [1], 10600 nM in assay [2] and 86 nM in assay [3].
In the same order, the values of `CSCC[C@H](NC(=O)[C@H](CC(C)C)NC(=O)[C@H]1CCCN1C(=O)[C@H](Cc1ccccc1)NC(=O)[C@H](Cc1ccccc1)NC(=O)CCCCN)C(N)=O` are 92 nM, > 30000 nM and 830 nM.
Regarding `CSCC[C@H](NC(=O)[C@H](CC(C)C)N1CC2CCN(C(=O)[C@H](Cc3ccccc3)NC(=O)[C@H](Cc3ccccc3)NC(=O)[C@H](CO)NC(=O)[C@H](CC(=O)O)NC(=O)[C@@H](N)CCCCN)C2C1=O)C(N)=O` (stereo not given in full), the concentration for a half-maximal effect (EC50) in assay [1] worked out at 45 nM; in assay [2], 2630 nM; in assay [3], 1030 nM.
In the same order, the values of `CSCC[C@H](NC(=O)[C@H](CC(C)C)NC(=O)CNC(=O)[C@@H](NC(=O)[C@H](Cc1ccccc1)NC(=O)[C@H](CO)NC(=O)[C@H](CC(=O)O)NC(=O)[C@@H](N)CCCCN)C(C)C)C(N)=O` are 3 nM, 870 nM and 61 nM.
Turning to `CSCC[C@H](NC(=O)[C@@H](CC(C)C)N1C[C@H]2CCN(C(=O)[C@H](Cc3ccccc3)NC(=O)[C@H](Cc3ccccc3)NC(=O)CCCCN)[C@H]2C1=O)C(N)=O`, the concentration giving a half-maximal response (EC50) in assay [1] was 2100 nM; in assay [2] it was > 47000 nM; in assay [3], 5230 nM.
For `CSCC[C@H](NC(=O)[C@H](CC(C)C)N1C[C@@H]2CCN(C(=O)[C@H](Cc3ccccc3)NC(=O)[C@H](Cc3ccccc3)NC(=O)CCCCN)[C@@H]2C1=O)C(N)=O`, the half-maximal effective concentration (EC50) in assay [1] is 1190 nM; in assay [2], > 8220 nM; in assay [3], 37700 nM.
In the same order, the values of `CSCC[C@H](NC(=O)[C@@H](CC(C)C)N1C[C@@H]2CCN(C(=O)[C@H](Cc3ccccc3)NC(=O)[C@H](Cc3ccccc3)NC(=O)CCCCN)[C@@H]2C1=O)C(N)=O` are 566 nM, > 30000 nM and 3730 nM.
In the same order, the values of `CSCC[C@H](NC(=O)[C@H](CC(C)C)NC(=O)[C@@H]1CCCN1C(=O)[C@H](Cc1ccccc1)NC(=O)[C@H](Cc1ccccc1)NC(=O)CCCCN)C(N)=O` are 13000 nM, > 10000 nM and 13.4 nM.
Taken in the same sequence, the figures for `CSCC[C@H](NC(=O)[C@H](CC(C)C)NC(=O)CNC(=O)[C@H](Cc1ccccc1)NC(=O)[C@H](Cc1ccccc1)NC(=O)CCCCN)C(N)=O` (H-[Ava]FFGLM-NH2) were 1190 nM, 11300 nM and 38 nM.
For `CSCC[C@H](NC(=O)[C@H](CC(C)C)NC(=O)CNC(=O)[C@@H](NC(=O)[C@H](Cc1ccccc1)NC(=O)CCCCN)C(C)C)C(N)=O` (H-[Ava]FVGLM-NH2), the EC50 in assay [1] was 94 nM; in assay [3] it was 86 nM.
Consider `CSCC[C@H](NC(=O)[C@H](CC(C)C)NC(=O)CNC(=O)[C@@H](NC(=O)[C@H](Cc1ccccc1)NC(=O)[C@H](CO)NC(=O)[C@H](CC(=O)O)NC(=O)[C@@H](NC(=O)[C@H](CCCCN)NC(=O)[C@@H](N)Cc1cnc[nH]1)[C@@H](C)O)C(C)C)C(N)=O` [NEUROKININ A], for which the EC50 in assay [2] turned out to be 563 nM; in assay [3] it was 13.7 nM.
In the same order, the values of `CSCC[C@H](NC(=O)[C@H](CC(C)C)NC(=O)CNC(=O)[C@@H](NC(=O)[C@H](Cc1ccccc1)NC(=O)[C@H](Cc1ccccc1)NC(=O)[C@H](CC(=O)O)NC(=O)[C@H](Cc1c[nH]cn1)NC(=O)[C@H](CCSC)NC(=O)[C@@H](N)CC(=O)O)C(C)C)C(N)=O` [NEUROKININ B] are 6.3 nM and 68 nM.
`CSCC[C@H](NC(=O)[C@H](CC(C)C)NC(=O)CNC(=O)[C@H](Cc1ccccc1)NC(=O)[C@H](Cc1ccccc1)NC(=O)[C@H](CCC(N)=O)NC(=O)[C@H](CCC(N)=O)NC(=O)[C@@H]1CCCN1C(=O)[C@H](CCCCN)NC(=O)[C@@H]1CCCN1C(=O)[C@@H](N)CCCN=C(N)N)C(N)=O` [SUBSTANCE P]: in assay [2], a half-maximal effect (EC50) was put at 7500 nM.
Turning to H-KDSFFGLM-NH2, the EC50 stood at 33 nM in assay [1], 857 nM in assay [2] and 45 nM in assay [3].

Broadly, the EC50 is the concentration at which the effect is half-maximal.
